Source: ChEMBL document CHEMBL1126703, “Synthesis of 2'-deoxyuridine and 5-fluoro-2'-deoxyuridine derivatives and evaluation in antibody targeting studies” (J Med Chem, 1993)
Converted amounts (≈) assume the structure as drawn. “And” between values parts separate entries of the source, which are not always exact repeats. Equal values may be shown once.

Columns and labels:
Format in all cases: functional, cell-based
Details in all cases: Homo sapiens
791T cell line [1] = test: Tested for cytotoxicity against antigen positive 791T osteosarcoma cells […]
How it was run: (§1)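 Cytotoxicity was measured as inhibition of [75Se]selenomethionine uptake in a microplate assay, with cells incubated continuously with drug or conjugate. Antigen-positive 791T osteosarcoma cells carry about 6 × 10⁵ antigens/cell; T-24 bladder carcinoma cells carry about 3–5% of that level. Both lines were grown as monolayers in Eagle's MEM with 10% newborn calf serum and passaged using trypsin (0.25%)/EDTA (0.5%).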

T-24 [2] = test: Tested for cytotoxicity against antigen negative T-24 bladder carcinoma cells having only 3-5% antigen expression; how it was run: as §1
C170 = test: Tested for cytotoxicity against C170 colorectal carcinoma cell line by [75Se]selenomethionine uptake assay, in vitro
791T cell line [3] = test: Tested for cytotoxicity against antigen positive 791T osteosarcoma cells […]; <20% inhibition achieved; how it was run: as §1
T-24 [4] = test: Tested for cytotoxicity against antigen negative T-24 bladder carcinoma cells having only 3-5% antigen expression; <20% inhibition achieved; how it was run: as §1
791T cell line [5] = test: Tested for cytotoxicity against antigen positive 791T osteosarcoma cells of conjugate AH1.11 (Type H1: MSR-33); how it was run: as §1
791T cell line [6] = test: Tested for cytotoxicity against antigen positive 791T osteosarcoma cells of conjugate H1.11 (Type H1: MSR-33); how it was run: as §1
T-24 [7] = test: Tested for cytotoxicity against antigen negative T-24 bladder carcinoma cells of conjugate AH1.11 (Type H1: MSR-33); how it was run: as §1
T-24 [8] = test: Tested for cytotoxicity against antigen negative T-24 bladder carcinoma cells of conjugate H1.11 (Type H1: MSR-33); how it was run: as §1
791T cell line [9] = test: Tested for cytotoxicity against antigen positive 791T osteosarcoma cells […] (49% inhibition achieved at 100 micro g/mL)
791T cell line [10] = test: Tested for cytotoxicity against antigen positive 791T osteosarcoma cells of conjugate AH1.11 (Type H2: MSR-26); how it was run: as §1
791T cell line [11] = test: Tested for cytotoxicity against antigen positive 791T osteosarcoma cells of conjugate H1.11 (Type H2: MSR-26); how it was run: as §1
791T cell line [12] = test: Tested for cytotoxicity against antigen positive 791T osteosarcoma cells of conjugate H1.11 (Type H2: MSR-26) (less than 20% inhibition achieved); how it was run: as §1
T-24 [13] = test: Tested for cytotoxicity against antigen negative T-24 bladder carcinoma cells of conjugate AH1.11 (Type H2: MSR-26); how it was run: as §1
T-24 [14] = test: Tested for cytotoxicity against antigen negative T-24 bladder carcinoma cells of conjugate H1.11 (Type H2: MSR-26); how it was run: as §1
791T cell line [15] = test: Tested for cytotoxicity against antigen positive 791T osteosarcoma cells of conjugate AH1.11 (Type H3: MSR-28); <20% inhibition achieved; how it was run: as §1
791T cell line [16] = test: Tested for cytotoxicity against antigen positive 791T osteosarcoma cells of conjugate H1.11 (Type H3: MSR-28); <20% inhibition achieved; how it was run: as §1
T-24 [17] = test: Tested for cytotoxicity against antigen negative T-24 bladder carcinoma cells of conjugate AH1.11 (Type H3: MSR-28); 20%-40% inhibition achieved; how it was run: as §1
T-24 [18] = test: Tested for cytotoxicity against antigen negative T-24 bladder carcinoma cells of conjugate H1.11 (Type H3: MSR-28); <20% inhibition achieved; how it was run: as §1

SMILES | IC50 (791T cell line [1]) | IC50 (T-24 [2]) | IC50 (C170) | also measured
CCOC(=O)CCC(=O)NC[C@H]1O[C@@H](n2cc(F)c(=O)[nH]c2=O)C[C@@H]1O | > 100 µg/mL and > 280 µM | > 100 µg/mL and > 280 µM |  | 
O=C(O)[C@H]1O[C@@H](n2cc(F)c(=O)[nH]c2=O)C[C@@H]1O |  |  | 10 µg/mL and 41 µM | 
NC[C@H]1O[C@@H](n2cc(F)c(=O)[nH]c2=O)C[C@@H]1O |  |  | 26 µg/mL and 107 µM | 
CCOC(=O)c1ccc(NC(=O)[C@H]2O[C@@H](n3cc(F)c(=O)[nH]c3=O)C[C@@H]2O)cc1 |  |  |  | IC50 (791T cell line [3]): > 100 µg/mL and > 300 µM; IC50 (T-24 [4]): > 100 µg/mL and > 300 µM
CCCCNC(=O)/C=C/C(=O)NC[C@H]1O[C@@H](n2cc(F)c(=O)[nH]c2=O)C[C@@H]1O | > 100 µg/mL and > 300 µM | > 100 µg/mL and > 300 µM |  | 
O=C(O)CCC(=O)NC[C@H]1O[C@@H](n2cc(F)c(=O)[nH]c2=O)C[C@@H]1O | > 100 µg/mL and > 290 µM | 21 µg/mL and 62 µM |  | IC50 (791T cell line [5]): 0.4 µg/mL and 1.1 µM; IC50 (791T cell line [6]): 7.1 µg/mL and 20.6 µM; IC50 (T-24 [7]): 0.4 µg/mL and 1.1 µM; IC50 (T-24 [8]): 5.7 µg/mL and 16.6 µM
O=C(O)/C=C/C(=O)NC[C@H]1O[C@@H](n2cc(F)c(=O)[nH]c2=O)C[C@@H]1O | 110 µg/mL (≈ 320 µM) | 79 µg/mL and 231 µM |  | IC50 (791T cell line [9]): 320 µM; IC50 (791T cell line [10]): > 0.5 µg/mL and > 1.5 µM; IC50 (791T cell line [11]): > 30 µM; IC50 (791T cell line [12]): > 10 µg/mL; IC50 (T-24 [13]): > 0.5 µg/mL and > 1.5 µM; IC50 (T-24 [14]): > 10 µg/mL and > 30 µM
O=C(O)c1ccc(NC(=O)[C@H]2O[C@@H](n3cc(F)c(=O)[nH]c3=O)C[C@@H]2O)cc1 |  | 100 µg/mL and 263 µM |  | IC50 (791T cell line [3]): > 100 µg/mL and > 300 µM; IC50 (791T cell line [15]): > 1 µg/mL and > 2.6 µM; IC50 (791T cell line [16]): > 3 µg/mL and > 7.9 µM; IC50 (T-24 [17]): > 1 µg/mL and > 2.6 µM; IC50 (T-24 [18]): > 3 µg/mL and > 7.9 µM
O=c1[nH]c(=O)n([C@H]2C[C@H](O)[C@@H](CO)O2)cc1F [FLOXURIDINE] | 0.8 µg/mL and 3.2 µM | 1 µg/mL and 4.1 µM | 0.1 µg/mL and 400 nM | 
O=c1[nH]cc(F)c(=O)[nH]1 [FLUOROURACIL] | 0.7 µg/mL and 5.5 µM | 0.5 µg/mL and 4.1 µM | 0.3 µg/mL and 2 µM | 
